Assay results as given in ChEMBL document CHEMBL2169845 (J Med Chem, 2012).
Calls of active or inactive are those of the source.

Key:
[1] = Cytotoxicity against human NCI-H146 cells assessed as growth inhibition after 4 days by WST-8 assay; assay type: functional, cell-based; details: NCI-H146, 96 h
NCI-H146 [2] = assay: Induction of apoptosis in human NCI-H146 cells xenografted in SCID mouse assessed as caspase 3 cleavage at 50 mg/kg, iv after 3 to 24 hrs by Western blot analysis; assay type: functional, organism-based; design: dose 50 mg/kg
Method in brief: (§1)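 SCID mice bearing H146 xenografts (100–200 mm3) received one i.v. dose, with a vehicle control group. Tumors harvested at 3, 6 and 24 h. PARP cleavage and caspase-3 cleavage assessed by Western blot.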

Mus musculus [3] = assay: Toxicity in SCID mouse assessed as body weight loss at 50 mg/kg, iv administered 5 days per week for 2 weeks relative to vehicle-treated control; assay type: organism-based; design: dose 50 mg/kg, route intravenous; details: in vivo
Method in brief: (§2)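 Tolerability tested in SCID mice given daily i.v. doses, 5 days a week for 2 weeks. Body weight loss tracked against a 10% threshold.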

NCI-H146 [4] = assay: Antitumor activity against human NCI-H146 cells xenografted in SCID mouse assessed as tumor growth inhibition at 50 mg/kg, iv administered 5 days per week for 2 weeks; assay type: functional, organism-based; design: dose 50 mg/kg
Method in brief: (§3)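 SCID mice bearing H146 xenografts randomized at 40–110 mm3 tumor volume (mean 70 mm3), 8 per group. Dosed intravenously, daily, 5 days a week for 2 weeks, with a vehicle control group. Tumor size and body weight measured 3 times weekly during dosing and twice weekly afterwards. Tumor volumes reported as mean ± SEM.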

NCI-H146 [5] = assay: Induction of apoptosis in human NCI-H146 cells assessed as caspase 3 activation at 100 nM after 24 hrs by Western blot analysis; assay type: functional, cell-based
Method in brief: (§4)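 H146 cells treated for 24 hr, then lysed on ice for 20 min in RIPA buffer with PMSF and protease inhibitors. Cleared lysates normalized by protein assay and run on 4–20% SDS-PAGE, then blotted to PVDF. Probed with rabbit antibodies to PARP and caspase-3 (cleaved forms detected), GAPDH as loading control, with HRP chemiluminescence detection.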

[6] = Toxicity in iv dosed SCID mouse administered 5 days per week for 2 weeks; assay type: organism-based; details: in vivo
NCI-H1417 = assay: Cytotoxicity against human H1417 cells assessed as growth inhibition after 4 days by WST-8 assay; assay type: functional, cell-based; details: NCI-H1417, 96 h
NCI-H146 [7] = assay: Induction of apoptosis in human NCI-H146 cells assessed as cell viability after 24 hrs by trypan blue exclusion assay; assay type: functional, cell-based
Method in brief: (§5)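 H146 cells exposed to a range of compound concentrations for 24 hr, then harvested and stained with trypan blue. Cells staining blue or looking morphologically unhealthy were scored as dead. At least 100 cells counted per sample.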

[8] = biological target: T1, Apoptosis regulator Bcl-2 (Homo sapiens, UniProt P10415); assay: Inhibition of N-terminal 6xHis-tagged human Bcl-2 expressed in Escherichia coli BL21 (DE3) after 2 hrs by fluorescence polarization assay
T1 sequence (P10415 whole entry): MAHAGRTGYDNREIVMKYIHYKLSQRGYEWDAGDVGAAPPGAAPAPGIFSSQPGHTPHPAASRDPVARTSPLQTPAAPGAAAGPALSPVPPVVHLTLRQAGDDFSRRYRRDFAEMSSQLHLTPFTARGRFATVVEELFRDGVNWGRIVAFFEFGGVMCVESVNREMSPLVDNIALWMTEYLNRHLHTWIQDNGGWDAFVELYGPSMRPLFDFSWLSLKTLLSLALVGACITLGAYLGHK

NCI-H146 [9] = assay: Antitumor activity against human NCI-H146 cells xenografted in SCID mouse assessed as tumor regression at 50 mg/kg, iv administered 5 days per week for 2 weeks; assay type: functional, organism-based; design: dose 50 mg/kg; method in brief: as §3
[10] = Inhibition of c-terminally truncated N-terminal 8xHis-tagged human Bcl-xL deletion mutant expressed in Escherichia coli BL21 (DE3) after 2 hrs by fluorescence polarization assay
NCI-H146 [11] = assay: Induction of apoptosis in human NCI-H146 cells assessed as PARP cleavage at 100 nM after 24 hrs by Western blot analysis; assay type: functional, cell-based; method in brief: as §4
Mus musculus [12] = assay: Toxicity in SCID mouse assessed as body weight loss at 75 mg/kg, iv administered 5 days per week for 2 weeks relative to vehicle-treated control; assay type: organism-based; design: dose 75 mg/kg, route intravenous; details: in vivo; method in brief: as §2
[13] = biological target: T1, Apoptosis regulator Bcl-2
NCI-H146 [14] = assay: Induction of apoptosis in human NCI-H146 cells xenografted in SCID mouse assessed as PARP cleavage at 50 mg/kg, iv after 3 to 6 hrs by Western blot analysis; assay type: functional, organism-based; design: dose 50 mg/kg; method in brief: as §1
NCI-H146 [15] = assay: Induction of apoptosis in human NCI-H146 cells assessed as PARP cleavage at 30 nM after 24 hrs by Western blot analysis; assay type: functional, cell-based; method in brief: as §4
NCI-H146 [16] = assay: Induction of apoptosis in human NCI-H146 cells assessed as cell viability at 30 to 100 nM after 24 hrs by trypan blue exclusion assay; assay type: functional; method in brief: as §5
NCI-H146 [17] = assay: Induction of apoptosis in human NCI-H146 cells assessed as caspase 3 activation at 30 nM after 24 hrs by Western blot analysis; assay type: functional, cell-based; method in brief: as §4
NCI-H146 [18] = assay: Induction of apoptosis in human NCI-H146 cells assessed as caspase 3 activation at 10 nM after 24 hrs by Western blot analysis; assay type: functional, cell-based; method in brief: as §4
NCI-H146 [19] = assay: Induction of apoptosis in human NCI-H146 cells xenografted in SCID mouse assessed as PARP cleavage at 25 mg/kg, iv after 3 to 6 hrs by Western blot analysis; assay type: functional, organism-based; design: dose 25 mg/kg; method in brief: as §1
NCI-H146 [20] = assay: Antitumor activity against human NCI-H146 cells xenografted in SCID mouse assessed as tumor free incidence at 25 mg/kg, iv measured on day 47 post tumor implantation; assay type: functional, organism-based; design: dose 25 mg/kg; method in brief: as §3
Mus musculus [21] = assay: Toxicity in SCID mouse assessed as body weight loss at 25 mg/kg, iv administered 5 days per week for 2 weeks relative to vehicle-treated control; assay type: organism-based; design: dose 25 mg/kg, route intravenous; details: in vivo; method in brief: as §2
NCI-H146 [22] = assay: Induction of apoptosis in human NCI-H146 cells xenografted in SCID mouse assessed as caspase 3 cleavage at 25 mg/kg, iv after 3 to 24 hrs by Western blot analysis; assay type: functional, organism-based; design: dose 25 mg/kg; method in brief: as §1
[23] = Antitumor activity against human NCI-H146 cells xenografted in SCID mouse assessed as tumor free incidence at 25 mg/kg, iv measured on day 58 post tumor implantation; assay type: functional; method in brief: as §3
NCI-H146 [24] = assay: Antitumor activity against human NCI-H146 cells xenografted in SCID mouse assessed as tumor regression at 25 mg/kg, iv administered 5 days per week for 2 weeks; assay type: functional, organism-based; design: dose 25 mg/kg; method in brief: as §3
NCI-H146 [25] = assay: Induction of apoptosis in human NCI-H146 cells assessed as cell viability at 10 nM after 24 hrs by trypan blue exclusion assay; assay type: functional; details: NCI-H146, 24 h, read-out: Activity
Method in brief: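 H146 small-cell lung cancer cells exposed to serial compound concentrations for 24 hr, then collected and stained with trypan blue. Blue-stained or morphologically unhealthy cells were scored as dead, with at least 100 cells counted per sample.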

NCI-H146 [26] = assay: Induction of apoptosis in human NCI-H146 cells assessed as PARP cleavage at 10 nM after 24 hrs by Western blot analysis; assay type: functional, cell-based; method in brief: as §4
Mus musculus [27] = assay: Toxicity in SCID mouse assessed as body weight loss at 10 mg/kg, iv administered 5 days per week for 2 weeks relative to vehicle-treated control; assay type: organism-based; design: dose 10 mg/kg, route intravenous; details: in vivo; method in brief: as §2

| Compound | IC50 [8] [nM] | IC50 [10] [nM] | Ki [13] [nM] | IC50 [1] [nM] | IC50 (NCI-H1417) [nM] | Activity (NCI-H146 [7]) | other results |
| --- | --- | --- | --- | --- | --- | --- | --- |
| Cc1c(C(=O)O)c(-c2cccc(N3CCN(c4ccc(NS(=O)(=O)c5ccc(N[C@H](CCN6CCC(O)CC6)CSc6ccccc6)c(S(=O)(=O)C(F)(F)F)c5)cc4)CC3)c2)c(-c2ccc(Cl)cc2)n1C | 10.2 | 7 | 2.4 | 108 | 125 | Dose-dependent effect | Activity (NCI-H146 [2]): Active; Activity (Mus musculus [3]): < 10%; TGI (NCI-H146 [4]): Active; Activity (NCI-H146 [5]): Active; MTD at 2 weeks [6]: 50 mg/kg; Activity (NCI-H146 [9]): inactive; Activity (NCI-H146 [11]): Active; Activity (Mus musculus [12]): > 10%; Activity (NCI-H146 [14]): Active |
| CCCCn1c(C)c(C(=O)O)c(-c2cccc(N3CCN(c4ccc(NS(=O)(=O)c5ccc(N[C@H](CCN6CCC(O)CC6)CSc6ccccc6)c(S(=O)(=O)C(F)(F)F)c5)cc4)CC3)c2)c1-c1ccc(Cl)cc1 | 78.2 | 6.3 | 20 | 128 | 97 |  |  |
| CC1(C)CCC(c2ccc(Cl)cc2)=C(CN2CCN(c3ccc(C(=O)NS(=O)(=O)c4ccc(N[C@H](CCN5CCOCC5)CSc5ccccc5)c(S(=O)(=O)C(F)(F)F)c4)cc3)CC2)C1 [NAVITOCLAX] |  |  |  |  |  | Dose-dependent effect | Activity (NCI-H146 [15]): Active; Activity (NCI-H146 [16]): >50%; Activity (NCI-H146 [17]): Active |
| CCn1c(C)c(C(=O)O)c(-c2cccc(N3CCN(c4ccc(NS(=O)(=O)c5ccc(N[C@H](CCN6CCC(O)CC6)CSc6ccccc6)c(S(=O)(=O)C(F)(F)F)c5)cc4)CC3)c2)c1-c1ccc(Cl)cc1 | 5.4 | 6 | 1.2 | 22 | 21 | Dose-dependent effect | Activity (NCI-H146 [18]): Active; Activity (NCI-H146 [19]): Active; Activity (NCI-H146 [20]): Active; Activity (Mus musculus [21]): < 10%; Activity (Mus musculus [3]): > 10%; Activity (NCI-H146 [22]): Active; Activity [23]: 71%; MTD at 2 weeks [6]: 25 mg/kg; Activity (NCI-H146 [24]): Active; viability at 0.01 µM (NCI-H146 [25]): > 50%; Activity (NCI-H146 [26]): Active |
| Cc1c(C(=O)O)c(-c2cccc(N3CCN(c4ccc(NS(=O)(=O)c5ccc(N[C@H](CCN6CCC(O)CC6)CSc6ccccc6)c(S(=O)(=O)C(F)(F)F)c5)cc4)CC3)c2)c(-c2ccc(Cl)cc2)n1C(C)C | 4 | 3.9 | 0.8 | 13 | 9 | Dose-dependent effect | Activity (Mus musculus [21]): > 10%; Activity (Mus musculus [27]): < 10%; MTD at 2 weeks [6]: 10 mg/kg; viability at 0.01 µM (NCI-H146 [25]): > 50% |
| CN(C)CC[C@H](CSc1ccccc1)Nc1ccc(S(=O)(=O)NC(=O)c2ccc(N3CCN(Cc4ccccc4-c4ccc(Cl)cc4)CC3)cc2)cc1[N+](=O)[O-] [ABT 737] |  |  |  |  |  | Dose-dependent effect | Activity (NCI-H146 [16]): >50% |
| CCCn1c(C)c(C(=O)O)c(-c2cccc(N3CCN(c4ccc(NS(=O)(=O)c5ccc(N[C@H](CCN6CCC(O)CC6)CSc6ccccc6)c(S(=O)(=O)C(F)(F)F)c5)cc4)CC3)c2)c1-c1ccc(Cl)cc1 | 30.1 | 8.2 | 7.5 | 128 | 105 |  |  |

The next lines start with results.

| IC50 [8] [nM] | IC50 [10] [nM] | Ki [13] [nM] | Compound | IC50 [1] [nM] | IC50 (NCI-H1417) [nM] | Activity (NCI-H146 [7]) | other results |
| --- | --- | --- | --- | --- | --- | --- | --- |
| 7.7 | 10.5 | 1.7 | Cc1c(C(=O)O)c(-c2cccc(N3CCN(c4ccc(NS(=O)(=O)c5ccc(N[C@H](CCN6CC(O)C6)CSc6ccccc6)c(S(=O)(=O)C(F)(F)F)c5)cc4)CC3)c2)c(-c2ccc(Cl)cc2)n1C | 241 | 299 |  |  |
| 18.6 | 21.8 | 4.6 | Cc1c(C(=O)O)c(-c2cccc(N3CCN(c4ccc(NS(=O)(=O)c5ccc(N[C@H](CCN6CCC(C)(O)CC6)CSc6ccccc6)c(S(=O)(=O)C(F)(F)F)c5)cc4)CC3)c2)c(-c2ccc(Cl)cc2)n1C | 171 | 179 |  |  |
| 8.3 | 10.7 | 1.8 | Cc1c(C(=O)O)c(-c2cccc(N3CCN(c4ccc(NS(=O)(=O)c5ccc(N[C@H](CCN6CCCC6)CSc6ccccc6)c(S(=O)(=O)C(F)(F)F)c5)cc4)CC3)c2)c(-c2ccc(Cl)cc2)n1C | 87 | 106 |  |  |
| 7.5 | 16.5 | 1.7 | Cc1c(C(=O)O)c(-c2cccc(N3CCN(c4ccc(NS(=O)(=O)c5ccc(N[C@H](CCN6CCC6)CSc6ccccc6)c(S(=O)(=O)C(F)(F)F)c5)cc4)CC3)c2)c(-c2ccc(Cl)cc2)n1C | 86 | 126 |  |  |
| 15.6 | 12.1 | 3.8 | Cc1c(C(=O)O)c(-c2cccc(N3CCN(c4ccc(NS(=O)(=O)c5ccc(N[C@H](CCN6CCCCC6)CSc6ccccc6)c(S(=O)(=O)C(F)(F)F)c5)cc4)CC3)c2)c(-c2ccc(Cl)cc2)n1C | 133 | 171 |  |  |
